Tests used:
Ly6G+ cells = experiment: Suppression assay with Ly6G+ cells generated from HPC in the presence of TES; format: cell-based, mouse
mouse neutrophils = experiment: Viability / toxicity in mouse neutrophils; format: cell-based
BM neutrophils = experiment: Transwell chemotaxis of mouse neutrophils toward CXCL1; format: cell-based
In short: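 Bone marrow Ly6G+ neutrophils were MACS-isolated (>95% pure) and pre-incubated with 10 μM test compound for 2 h. They were placed in a 3 μm Transwell, 0.1 × 10^6 cells on top, with CXCL1 in Advanced RPMI below. After 1 h at 37°C, migrated cells were counted. Spontaneously migrating cells were subtracted.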

histone H3 = experiment: PMA-induced citrullination of histone H3 in mouse neutrophils; format: cell-based; conditions: in vitro
[1] = Pharmacokinetic study in mice, oral; format: in vivo, Balb/c male mice; conditions: 10 mg/kg via oral gavage
In short: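 Male Balb/c mice (6–8 weeks, 22–25 g) received 10 mg/kg test compound by oral gavage, as a suspension in Tween-80 and 0.5% methyl cellulose. Sparse blood sampling (~100 μL; three mice per point) was done at 0.25–24 h into K2EDTA tubes. Plasma was separated by centrifugation at 10,000 rpm for 5 min at 4°C.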

LL2 = experiment: Viability of LL2 tumor cell line in vitro; format: cell-based, mouse
B16F10 = experiment: Viability of B16F10 tumor cell line in vitro; format: cell-based, mouse
CXCR2 [2] = experiment: CXCR2 expression on neutrophils treated with JBI-589 in vitro; format: cell-based
LL2 tumors = experiment: LL2 tumor model in mice; format: in vivo, mouse
B16F10 tumors = experiment: B16F10 tumor model in mice; format: in vivo, mouse; conditions: B16F10-bearing mice; 50 mg/kg b.i.d., daily, oral gavage
In short: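 Male and female mice, 6–8 weeks old, were given 0.3× 10^6 B16F10 cells s.c. into the right flank. Cells were grown in DMEM with 10% FBS and were Mycoplasma-negative. Test compound was given by oral gavage. Read-out was the kinetics of primary tumor growth.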

CXCR2 [3] = experiment: CXCR2 surface expression on Ly6G+ cells from treated LL2-bearing mice; format: in vivo, mouse; conditions: JBI-589 treated LL2-bearing mice
In short: (§1)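 LL2 cells (0.3× 10^6) were injected s.c. into the right flank. Mice received test compound at 50 mg/kg b.i.d. daily by oral gavage. Cells were Fc-blocked for 10 min, then antibody-stained for 20 min on ice with Live/Dead Aqua. Surface receptor was measured by flow cytometry on CD45+CD11b+Ly6G+ cells.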

CXCR4 [4] = experiment: CXCR4 surface expression on Ly6G+ cells from treated LL2-bearing mice; format: in vivo, mouse; conditions: JBI-589 treated LL2-bearing mice
In short: as §1

[5] = test system: BM and spleen neutrophils; format: in vivo, mouse; conditions: neutrophils from JBI-589-treated LL2-bearing mice re-stimulated in vitro with LL2 cell supernatant
M-MDSC, TAMs = experiment: Gene expression in spleen M-MDSC or TAMs treated in vitro; format: cell-based, mouse; conditions: in vitro treatment of spleen M-MDSC or TAMs from LL2-bearing mice
M-MDSC, TAM, PMN-MDSC = experiment: Suppression assay with myeloid cells isolated from treated mice; format: in vivo, mouse; conditions: cells from JBI-589-treated mice
PAD = PAD (Mus musculus, UniProt Q9Z183); experiment: PAD activity assay in BM neutrophils of tumor-bearing mice; format: cell-based; conditions: BM Ly6G+ cells pretreated for 2h with GSK484
Chain of PAD (Q9Z183 whole entry): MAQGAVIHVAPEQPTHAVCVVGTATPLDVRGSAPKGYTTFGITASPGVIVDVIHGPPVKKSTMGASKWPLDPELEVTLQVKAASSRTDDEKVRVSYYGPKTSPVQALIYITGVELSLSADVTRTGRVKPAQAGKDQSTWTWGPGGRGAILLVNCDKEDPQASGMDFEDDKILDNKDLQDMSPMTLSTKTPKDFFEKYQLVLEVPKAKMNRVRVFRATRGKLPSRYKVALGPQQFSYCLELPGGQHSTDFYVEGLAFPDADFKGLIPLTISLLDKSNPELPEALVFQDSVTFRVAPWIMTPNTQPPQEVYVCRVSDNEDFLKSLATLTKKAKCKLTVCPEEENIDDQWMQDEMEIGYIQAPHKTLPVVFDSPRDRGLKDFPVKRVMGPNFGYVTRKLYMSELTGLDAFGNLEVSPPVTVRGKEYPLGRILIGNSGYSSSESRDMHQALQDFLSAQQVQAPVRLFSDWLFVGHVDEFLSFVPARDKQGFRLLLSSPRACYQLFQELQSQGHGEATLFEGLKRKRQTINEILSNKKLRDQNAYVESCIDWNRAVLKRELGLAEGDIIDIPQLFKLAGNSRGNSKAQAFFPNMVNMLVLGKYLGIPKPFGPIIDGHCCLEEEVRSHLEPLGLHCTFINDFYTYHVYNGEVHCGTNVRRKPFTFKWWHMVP
In short: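 Bone marrow Ly6G+ cells (MACS) from tumor-free or tumor-bearing mice were pretreated for 2 h with inhibitor. Cells were lysed at 1×10^8 cells/mL and lysates incubated with 10 mM BAEE for 30 min at 37°C. Colour reagent (acids, ammonium iron sulfate, DAMO, thiosemicarbazide) was added, samples heated at 95–100°C for 15 min, and absorbance read at 540 nm.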

Mouse HPC = experiment: HPC differentiation in vitro with GM-CSF with or without LLC TES; format: cell-based; conditions: 10 μM; presence or absence of TES; 5 days of culture
In short: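 Bone marrow HPC from WT or PAD4 KO mice were lineage-depleted and differentiated in RPMI with GM-CSF (20 ng/mL), with or without 25% LLC explant supernatant and with or without 10 μM test compound, for 5 days. Proportion and absolute number of Ly6G+ cells were determined by flow cytometry in Aqua-negative cells.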

CXCR2 [6] = experiment: CXCR2 surface expression on neutrophils differentiated in vitro from HPC; format: cell-based, mouse; conditions: 10 μM
In short: (§2)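 Bone marrow hematopoietic progenitors were lineage-depleted and cultured in RPMI with GM-CSF (20 ng/mL), with or without 25% LLC tumor explant supernatant and with or without 10 μM test compound. The supernatant came from ~1.5 cm tumors, minced, incubated overnight at 37°C and 0.22 μm filtered. Surface CXCR2/CXCR4 was measured by flow cytometry.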

CXCR4 [7] = experiment: CXCR4 surface expression on neutrophils differentiated in vitro from HPC; format: cell-based, mouse; conditions: 10 μM
In short: as §2

CXCR2 [8] = experiment: CXCR2 expression in human PB neutrophils; format: cell-based
In short: (§3)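 Peripheral blood neutrophils came from healthy donors or cancer patients. They were collected at the Histopaque 1.077/1.119 interphase after double-density gradient centrifugation, followed by RBC lysis, with CD15 staining to confirm purity. Cells were exposed to 10 μM test compound for 1–4 h. Receptor mRNA was measured by SYBR Green qPCR normalized to β-actin, and surface level by flow cytometry.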

CXCR4 [9] = experiment: CXCR4 expression in human PB neutrophils; format: cell-based
In short: as §3

human neutrophils [10] = experiment: Viability of human neutrophils; format: cell-based; conditions: four-hour treatment, 10 μM
human neutrophils [11] = experiment: Chemotaxis of human neutrophils toward IL-8; format: cell-based; conditions: 10 μM for 4h
In short: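 Human neutrophils were treated with 10 μM test compound for 4 h. They were then placed in a 3 μm pore Transwell, 0.1 × 10^6 cells in Advanced RPMI in the insert, with chemoattractant in medium below. After 1 h at 37°C and 5% CO2, migrated cells in the bottom well were counted.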

T cells = experiment: T cell proliferation, human PB MNC stimulated with CD3/CD28 Dynabeads; format: cell-based; conditions: 10 μM pre-treatment 2h; healthy donors or cancer patients; 72h
In short: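 Peripheral blood mononuclear cells (Ficoll-Paque; healthy donors or multiple myeloma patients) were labeled with CellTrace Far Red. Cells were pre-treated for 2 h with 10 μM test compound or DMSO vehicle and stimulated with CD3/CD28 Dynabeads for 72 h. Dye dilution was read by flow cytometry in gated CD4+ and CD8+ T cells.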

CD4+ T cells = experiment: IFN-γ production by human T cells; format: cell-based; conditions: 10 μM pre-treatment; 5h stimulation
In short: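 Peripheral blood mononuclear cells from healthy donors or multiple myeloma patients were Ficoll-Paque isolated. Cells were pre-treated with 10 μM test compound or DMSO vehicle, then stimulated for 5 h with a cell stimulation cocktail with or without protein transport inhibitors. IFN-γ and IL-2 were measured by flow cytometry in gated CD4+ and CD8+ T cells.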

[12] = 10 μM for 4h, healthy donors and cancer patients, flow cytometry

Cc1c(-c2cc3ccccc3n2Cc2ccc(F)cc2)nc2cc(C(=O)N3CCC[C@@H](N)C3)ccn12 [JBI-589, (R)-(3-aminopiperidin-1-yl)(2-(1-(4-fluorobenzyl)-1H-indol-2-yl)-3-methylimidazo[1,2-a]pyridin-7-yl)methanone]
suppressive activity of Ly6G+ cells generated in vitro from HPC in the presence of TES (Ly6G+ cells; JBI-589): no effect
toxicity in mouse neutrophils (mouse neutrophils; in vitro, JBI-589): without noticeable toxicity
CXCL1-induced migration of neutrophils (BM neutrophils; in vitro, JBI-589): reduced
PMA-induced citrullination of histone H3 (histone H3): inhibited PMA-induced citrullination of histone H3 in mouse neutrophils in a dose-dependent manner
oral bioavailability [1]: excellent oral bioavailability
viability of LL2 tumor cell line (LL2): No effect
viability of B16F10 tumor cell line (B16F10): No effect
CXCR2 expression on neutrophil (CXCR2 [2]): significantly downregulated
infiltration of tumor tissues with activated CD8+ and CD4+ T cells (LL2 tumors; LL2-bearing mice): increased infiltration
frequency of LSK, GMP, CMP and MEP and their proliferation in spleens (LL2 tumors; LL2-bearing mice, treated vs control): No differences
primary tumor growth (LL2 tumors; LL2-bearing mice, 50 mg/kg, twice a day, daily, oral gavage): markedly reduced
lung metastatic lesions (LL2 tumors; LL2-bearing mice, IVIS): almost undetectable
inhibition of primary tumor growth by ICB on addition of JBI-589 (LL2 tumors; LL2-bearing mice, JBI-589 50 mg/kg b.i.d. plus anti-CTLA-4 and anti-PD-1 antibodies): significantly enhanced
presence of tumor-associated neutrophils (LL2 tumors; LL2-bearing mice, flow cytometry): significant decrease
cellularity of the BM (LL2 tumors; mouse, in vivo): did not affect
primary tumor growth (B16F10 tumors): markedly reduced
CXCR2 receptor expression in Ly6G+ cells (CXCR2 [3]): significant down-regulation
CXCR4 receptor expression in Ly6G+ cells (CXCR4 [4]): but not CXCR4
NET formation by BM and spleen neutrophils [5]: unable to produce NETs
expression of genes encoding soluble factors involved in pro-tumorigenic effect (M-MDSC, TAMs): did not affect
suppressive activity of M-MDSC, TAM and PMN-MDSC (M-MDSC, TAM, PMN-MDSC): did not affect suppressive activity

COc1cc(C(=O)N2CC[C@@H](O)[C@@H](N)C2)cc2nc(-c3cc4ccccc4n3CC3CC3)n(C)c12 [GSK484]
tumor-induced up-regulation of PAD activity in PMN (PAD): completely abrogated
HPC differentiation (proportion and absolute number of Ly6G+ cells) (Mouse HPC): had no effect
immune suppressive activity of Ly6G+ cells generated in the presence of TES (Ly6G+ cells; inhibitor present during HPC differentiation): did not abrogate
viability of neutrophils (mouse neutrophils; mouse neutrophils): did not affect
CXCL1-induced chemotaxis of neutrophils (BM neutrophils; BM neutrophils pre-incubated with 10 μM for 2h): reduced
up-regulation of CXCR2 in the presence of TES (CXCR2 [6]; with LLC TES): abrogated up-regulation of CXCR2
baseline CXCR2 expression (CXCR2 [6]; without TES): reduced baseline CXCR2 expression
CXCR4 expression in the presence of TES (CXCR4 [7]; with LLC TES): reduced its expression in the presence of TES
CXCR4 expression in control (CXCR4 [7]; without TES): slightly decreased
CXCR2 receptor expression in neutrophils (CXCR2 [8]; [12]): dramatically reduced
CXCR2 receptor (surface) level (CXCR2 [8]; 4h after treatment, 10 μM, HD neutrophils, time course): significant downregulation
surface level of CXCR2 protein (CXCR2 [8]; one-hour treatment, 10 μM, HD neutrophils): not affecting
CXCR2 gene expression (CXCR2 [8]; one-hour treatment, 10 μM, HD neutrophils, qPCR): significantly downregulated
gene or protein expression of CXCR4 (CXCR4 [9]; 10 μM for 1–4h, HD neutrophils): did not affect
neutrophil CXCR4 receptor expression (CXCR4 [9]; [12]): did not affect expression
viability of neutrophils (human neutrophils [10]): did not affect viability
chemotaxis of neutrophils toward IL-8 (human neutrophils [11]): decreased chemotaxis
T cell proliferation (T cells): slightly decreased
IFN-γ production by CD4+ T cells (CD4+ T cells): reduced IFN-γ production
